Test results as given in the RNAGym collection of RNA variant scans (doi:10.1126/science.aae0568).
This sample holds only a part of the variants without activity.

B1: tRNA (parent)
chain: GUUCCGUUGGCGUAAUGGUAACGCGUCUCCCUCCUAAGGAGAAGACUGCGGGUUCGAGUCCCGUACGGAACG

Variants of: B1
Test: yeast fitness relative to wild type (ratio to wild type); higher = fitter; tRNA-Arg(CCU), competitive growth, 37 C, YPD
Method in brief: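 Genotype frequency changes were the basis for Darwinian fitness relative to wild type. The frequencies came from 100-nucleotide paired-end sequencing of gene amplicons from the start population and each end population of pooled yeast strains with tRNA-Arg(CCU) gene variants at the native locus. Competition ran in YPD at 37°C for 24 hours in six replicates, genotypes needed ≥ 100 starting reads, and estimates < 0.5 were set to 0.5.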

Variant	yeast fitness
GUUCCGUUGGCGUAAUGGUAACGCGUCUCUCUCCUAAGGAGAAGACUGCGGGUUCGAGUCCCGUACGACACG [C30U G68A A69C]	0.544
GUUCCGUUGGCGUAAUGGUAACGCGUCUCUCUCCUAAGGAGAAGACUGCGGGUUCGAGUCCCGUACGAAUCG [C30U G68A A70U]	0.577
GUUCCGUUGGCGUAAUGGUAACGCGUCUCUCUCCUAAGGAGAAGACUGCGGGUUCGAGUCCCGUACGUAACG [C30U G68U]	0.923
GUUCCGUUGGCGUAAUGGUAACGCGUCUCUCACCUUUGGAGAAGACUGCGGGUUCGAGUCACGUACGGAACG [C30U U32A A36U A37U C61A]	≤ 0.5
GUUCCGUUGGCGUAAUGGUAACGCGUCUCUCACCUUUGGAGAAGACUGCGGGUUCGAGUCCUAUACGGAACG [C30U U32A A36U A37U C62U G63A]	≤ 0.5
GUUCCGUUGGCGUAAUGGUAACGCGUCUCUCACCUAAGGAGAAGACUGCGGGUACGAGUCCCGUACGGAACG [C30U U32A U54A]	0.536
GUUCCGUUGGCGUAAUGGUAACGCGUCUCUCCCCUAAGGAGAAGACUGCGGGUUCGAGUCCCGUACGGAACG [C30U U32C]	0.924
GUUCCGUUGGCGUAAUGGUAACGCGUCUCUCCCCUAAGGAGAAGACUGCGGGUACGAGUCCCGUACGGAACG [C30U U32C U54A]	≤ 0.5
GUUCCGUUGGCGUAAUGGUAACGCGUCUCUCGCCUGUGGAGAAGACAGCGGGUUCGAGUCCCGUACGGAACG [C30U U32G A36G A37U U47A]	0.559
GUUCCGUUGGCGUAAUGGUAACGCGUCUCUCGCCUAGGGAGAAGACUGCGGGUUCGAGUCCCGUACGGAACG [C30U U32G A37G]	≤ 0.5
GUUCCGUUGGCGUAAUGGUAACGCGUCUCUCGCCUAAGGAGAAGACUGCGGGUUCGAGUCCCGAACGCAACG [C30U U32G U64A G68C]	≤ 0.5
GUUCCGUUGGCGUAAUGGUAACGCGUCUCUCUCCAAAGGAGAAGACUGCGGGUUCGAGUCCCGUACGGAACG [C30U U35A]	0.63
GUUCCGUUGGCGUAAUGGUAACGCGUCUCUCUCCAAGCGAGAAGACAGCGGGUUCGAGUCCCGUACGGAACG [C30U U35A A37G G38C U47A]	≤ 0.5
GUUCCGUUGGCGUAAUGGUAACGCGUCUCUCUCCAAAGGAGGAGACUGCGGGUUCGAGUCUCAUACGGAACG [C30U U35A A42G C61U G63A]	0.519
GUUCCGUUGGCGUAAUGGUAACGCGUCUCUCUCCCAAGGAGCAGACUCCGGGUUCGAGUCCCGUACGGAACG [C30U U35C A42C G48C]	≤ 0.5
GUUCCGUUGGCGUAAUGGUAACGCGUCUCUCUCCCAAGGAGACGACUGCGGGUUCGAGUCCCGUACUGAACG [C30U U35C A43C G67U]	≤ 0.5
GUUCCGUUGGCGUAAUGGUAACGCGUCUCUCUCCCAAGGAGAAGUCUGCGGGUUCGCGUCCCGUACGGAACG [C30U U35C A45U A57C]	0.534
GUUCCGUUGGCGUAAUGGUAACGCGUCUCUCUCCCAAGGAGAAGACUGCGUGUUCGAGUCUCGUACGGAACG [C30U U35C G51U C61U]	≤ 0.5
GUUCCGUUGGCGUAAUGGUAACGCGUCUCUCUCCUAAGGAGAAGACAGCGGGUUCGGGUCCCGUACCGAACG [C30U U47A A57G G67C]	≤ 0.5

Variant	yeast fitness
GUUCCGUUGGCGUAAUGGUAACGCGUCUCUCUCCUAAGGAGAAGACAGCGGGUUCGAGUCCCGUACCGAACG [C30U U47A G67C]	0.567
GUUCCGUUGGCGUAAUGGUAACGCGUCUCUCUCCUAAGGAGAAGACAGCGGGUUCGAGUCCCGUACCAAACG [C30U U47A G67C G68A]	≤ 0.5
GUUCCGUUGGCGUAAUGGUAACGCGUCUCUCUCCUAAGGAGAAGACAGCGGGUUCGAGAUCGGUAUGGAACG [C30U U47A U59A C60U C62G C66U]	≤ 0.5
GUUCCGUUGGCGUAAUGGUAACGCGUCUCUCUCCUAAGGAGAAGACCGCGGGUUCGAGUCCCGUACGGAACG [C30U U47C]	0.835
GUUCCGUUGGCGUAAUGGUAACGCGUCUCUCUCCUAAGGAGAAGACCGCGGGUUCGAGUCCCGUGCGGAACG [C30U U47C A65G]	≤ 0.5
GUUCCGUUGGCGUAAUGGUAACGCGUCUCUCUCCUAAGGAGAAGACUGCGGGUACGAGUCCCGUACGGAGCG [C30U U54A A70G]	0.518
GUUCCGUUGGCGUAAUGGUAACGCGUCUCUCUCCUAAGGAGAAGACUGCGGGUACGAGUCCCGUACGGAUCG [C30U U54A A70U]	0.572
GUUCCGUUGGCGUAAUGGUAACGCGUCUCUCUCCUAAGGAGAAGACUGCGGGUACGAGUCCCGUAUGGACCG [C30U U54A C66U A70C]	≤ 0.5
GUUCCGUUGGCGUAAUGGUAACGCGUCUCUCUCCUAAGGAGAAGACUGCGGGUACGAGUCCCGUACGUAACG [C30U U54A G68U]	≤ 0.5
GUUCCGUUGGCGUAAUGGUAACGCGUCUCUCUCCUAAGGAGAAGACUGCGGGUCCGAGUCCCGUACGGAACG [C30U U54C]	0.805
GUUCCGUUGGCGUAAUGGUAACGCGUCUCUCUCCUAAGGAGAAGACUGCGGGUCCGCGUCCCGUACGGAACG [C30U U54C A57C]	≤ 0.5
GUUCCGUUGGCGUAAUGGUAACGCGUCUCUCUCCUAAGGAGAAGACUGCGGGUCCGCGUCCCGUACGGACCG [C30U U54C A57C A70C]	≤ 0.5
GUUCCGUUGGCGUAAUGGUAACGCGUCUCUCUCCUAAGGAGAAGACUGCGGGUUCGAGACCCGUACGGAACG [C30U U59A]	0.828
GUUCCGUUGGCGUAAUGGUAACGCGUCUCUCUCCUAAGGAGAAGACUGCGGGUUCGAGCCCCGUACGGAACG [C30U U59C]	0.824
GUUCCGUUGGCGUAAUGGUAACGCGUCUCUCUCCUAAGGAGAAGACUGCGGGUUCGAGUCCCGCACGGAACG [C30U U64C]	0.902
GUUCCGUUGGCGUAAUGGUAACGCGUCUCCAUCCUAAGGAGAAGACUGCGGGUUCGAGUCCCGUACGGAACG [C31A]	0.848
GUUCCGUUGGCGUAAUGGUAACGCGUCUCCAUCCUCAGGAGAAAACUGCGGGUUCGUGUCCCGUAAGGAACG [C31A A36C G44A A57U C66A]	≤ 0.5
GUUCCGUUGGCGUAAUGGUAACGCGUCUCCAUCCUGAGGAGAAGACUGCGGGUUCGUGUCCCGUACGGAACG [C31A A36G A57U]	0.539
GUUCCGUUGGCGUAAUGGUAACGCGUCUCCAUCCUUAGGAGAAGACUGCGGGUUCGAGUCCCGUACGGAACG [C31A A36U]	0.705
